In ChEMBL document CHEMBL4043283, “Discovery and Preclinical Development of IIIM-290, an Orally Active Potent Cyclin-Dependent Kinase Inhibitor” (J Med Chem, 2018):

Legend:
MIA PaCa-2 [1] = assay: Induction of apoptosis in human MIAPaCa2 cells assessed as caspase-3 cleavage by Western blot method; type: functional, cell-based
In short: (§1)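 Lysate protein quantified against a BSA standard; 70 μg resolved by SDS-PAGE, transferred to PVDF overnight at 4 °C, 30 V; blocked 1 h in 5% nonfat milk/TBST; primary antibodies 2–4 h, HRP anti-mouse secondary 1 h; ECL detection on X-ray film.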

[2] = Half life in BALB/c mouse at 10 mg/kg, po by LC-MS/MS analysis; type: ADME, organism-based; conditions: in vivo
Ehrlich = assay: Antitumor activity against Swiss mouse EAC allografted in Swiss albino mouse assessed as tumor growth inhibition at 100 mg/kg, po administered for 9 day measured on day 13 relative to control; type: functional; conditions: read-out: TGI
[3] = Half life in dog liver S9 fraction preincubated for 5 mins followed by NADPH addition measured after 30 mins by LC-MS/MS analysis; type: ADME, tissue-based, Canis lupus familiaris
[4] = Ionization constant, pKa of compound by UV spectrophotometric analysis; type: physicochemical
[5] = Tmax in BALB/c mouse at 3 mg/kg, po by LC-MS/MS analysis; type: ADME, organism-based; conditions: in vivo
[6] = Tmax in Sprague-Dawley rat at 30 mg/kg, po by LC-MS/MS analysis; type: ADME, organism-based; conditions: in vivo
[7] = Volume of distribution in BALB/c mouse at 1 mg/kg, iv by LC-MS/MS analysis; type: ADME, organism-based; conditions: in vivo
[8] = test system: Mast/stem cell growth factor receptor Kit (Homo sapiens), P10721 [A829P]; assay: Inhibition of partial length human KIT A829P mutant expressed in mammalian expression system at 0.5 uM by KINOMEscan method relative to control
In short: (§2)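 Competition binding screen (KINOMEscan) at 0.5 μM; primary binding read out as % of control, lower values indicating stronger interaction.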

[9] = Half life in human liver microsomes at 100 uM after 30 mins by LC-MS/MS analysis; type: ADME, microsome
MOLT-4 = assay: Growth inhibition of human MOLT4 cells after 48 hrs by MTT assay; type: functional; conditions: MOLT-4, 48 h
In short: (§3)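 Cancer cell lines sourced from the National Cancer Institute (USA). Cells kept in appropriate growth medium at 37 °C, 95% humidity, 5% CO2. Antiproliferation read by tetrazolium (MTT) assay. GI50 values were determined only for compounds selected after an initial single-concentration screen.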

[10] = Protein binding in dog plasma at 3 uM after 5 hrs by equilibrium dialysis method; type: ADME, cell-free, Canis lupus familiaris; conditions: read-out: PPB (converted)
[11] = n-octanol-water partition co-efficient, log P of compound by shake flask method; type: physicochemical
PC-3 = assay: Growth inhibition of human PC3 cells after 48 hrs by MTT assay; type: functional; conditions: PC-3, 48 h; in short: as §3
CDK2/Cyclin A2 = CDK2/Cyclin A2 (Homo sapiens, UniProt P24941); assay: Inhibition of CDK2/cyclin A (unknown origin) using histone H1 as substrate after 30 mins in presence of [33P]-gamma-ATP by filter binding assay; type: protein-complex assay
Mus musculus [12] = assay: Toxicity in CD1 nude mouse xenografted with human HCT116 cells assessed as change in body weight at 25 to 50 mg/kg, po qd administered on day 10 to 25 post tumor inoculation; type: organism-based; conditions: in vivo
[13] = Pancreas to plasma partition coefficient, Kp of the compound in Sprague-Dawley rat at 30 mg/kg, po measured at 1 hr; type: ADME, organism-based; conditions: pancreas and plasma
Salmonella typhimurium = assay: Mutagenicity in Salmonella typhimurium TA1537 at 50 ug/plate in presence of liver S9 fraction by Ames test; type: toxicity; conditions: salmonella enterica subsp. enterica serovar typhimurium
[14] = biological target: Citron Rho-interacting kinase (Homo sapiens) (UniProt O14578); assay: Inhibition of partial length wild type human CIT expressed in bacterial expression system at 0.5 uM by KINOMEscan method relative to control; in short: as §2
Mus musculus [15] = assay: Toxicity in CD1 nude mouse xenografted with human MIAPaCa2 cells assessed as mortality at 50 mg/kg, po qd administered on day 10 to 25 post tumor inoculation; type: organism-based; conditions: in vivo
MIA PaCa-2 [16] = assay: Growth inhibition of human MIAPaCa2 cells after 48 hrs by MTT assay; type: functional; conditions: MIA PaCa-2, 48 h; in short: as §3
[17] = biological target: Serine/threonine-protein kinase ICK (Homo sapiens) (UniProt Q9UPZ9); assay: Inhibition of partial length wild type human ICK expressed in mammalian expression system at 0.5 uM by KINOMEscan method relative to control; in short: as §2
Cytochrome P450 3A4 = Cytochrome P450 3A4 (Homo sapiens, UniProt P08684); assay: Inhibition of human CYP3A4 using fluorogenic substrate preincubated with co-factor for 10 mins followed by enzyme-substrate addition by fluorometric method; type: ADME
In short: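 Cofactor plus test item or vehicle, in triplicate, preincubated 10 min at 37 °C; prewarmed enzyme–substrate mix added and incubated at 37 °C with shaking. Quench: acetonitrile (CYP2C19, CYP3A4) or 0.25 M Tris in 60% methanol (CYP2C9, CYP2D6). Metabolite fluorescence read; % inhibition computed against enzyme controls and enzyme-free blanks.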

[18] = test system: Tyrosine-protein kinase ABL1 (Homo sapiens), P00519 [E255K]; assay: Inhibition of phosphorylated partial length human ABL1 E255K mutant expressed in mammalian expression system at 0.5 uM by KINOMEscan method relative to control; in short: as §2
[19] = Chemical stability of compound in phosphate buffered saline at pH 6.8 assessed as parent compound remaining at 120 ug/ml after 24 hrs by HPLC method; type: physicochemical; conditions: read-out: Stability
MIA PaCa-2 [20] = assay: Induction of apoptosis in human MIAPaCa2 cells at 1.5 uM after 24 hrs by propidium iodide staining-based flow cytometric method relative to control; type: functional
[21] = Intrinsic clearance in dog hepatocytes assessed per million cells at 3 uM after 180 mins by LC-MS/MS analysis; type: ADME, cell-based, Canis lupus familiaris, Hepatocyte; conditions: read-out: CLH
In short: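 Intrinsic clearance obtained from substrate disappearance over time, reported per mg protein (microsomes, S9) or per 10^6 cells (hepatocytes).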

[22] = Protein binding in human plasma at 3 uM after 5 hrs by equilibrium dialysis method; type: ADME, cell-free; conditions: read-out: PPB (converted)
HOP-92 = assay: Growth inhibition of human HOP92 cells after 48 hrs by MTT assay; type: functional; conditions: HOP-92, 48 h; in short: as §3
[23] = AUC in BALB/c mouse at 30 mg/kg, po by LC-MS/MS analysis; type: ADME, organism-based; conditions: in vivo
[24] = Half life in dog hepatocytes at 3 uM after 180 mins by LC-MS/MS analysis; type: ADME, cell-based, Canis lupus familiaris, Hepatocyte
MIA PaCa-2 [25] = assay: Induction of apoptosis in human MIAPaCa2 cells assessed as PARP cleavage by Western blot method; type: functional, cell-based; in short: as §1
Homo sapiens = species on record: Homo sapiens; assay: Selectivity ratio of IC50 for CDK2/cyclin A (unknown origin) to IC50 for CDK9/cyclin T1 (unknown origin)
PBL = assay: Genotoxicity in human PBL at 0.125 to 2 ug/ml in presence of cytokinesis blocking agent cytochalasin B and liver S9 fraction by micronucleus test; type: toxicity, cell-based
[26] = Chemical stability of compound in SGF at pH 1.2 assessed as parent compound remaining after 8 hrs by HPLC method; type: physicochemical; conditions: read-out: Stability
CDK4/Cyclin D3 = CDK4/Cyclin D3 (Homo sapiens, UniProt P11802); assay: Inhibition of CDK4/cyclin D3 (unknown origin) after 30 mins in presence of [33P]-gamma-ATP by filter binding assay; type: protein-complex assay
Chain of CDK4/Cyclin D3 (P11802 whole entry): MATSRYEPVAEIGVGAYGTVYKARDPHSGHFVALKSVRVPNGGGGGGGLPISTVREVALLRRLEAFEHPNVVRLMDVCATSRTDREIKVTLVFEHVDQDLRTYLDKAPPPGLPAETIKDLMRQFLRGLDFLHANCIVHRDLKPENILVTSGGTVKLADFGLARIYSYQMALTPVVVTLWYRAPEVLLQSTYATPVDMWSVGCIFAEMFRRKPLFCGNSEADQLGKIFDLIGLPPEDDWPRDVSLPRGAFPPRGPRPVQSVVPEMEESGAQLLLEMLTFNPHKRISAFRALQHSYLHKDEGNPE
Chain of CDK4/Cyclin D3 (P30281 whole entry, further chain): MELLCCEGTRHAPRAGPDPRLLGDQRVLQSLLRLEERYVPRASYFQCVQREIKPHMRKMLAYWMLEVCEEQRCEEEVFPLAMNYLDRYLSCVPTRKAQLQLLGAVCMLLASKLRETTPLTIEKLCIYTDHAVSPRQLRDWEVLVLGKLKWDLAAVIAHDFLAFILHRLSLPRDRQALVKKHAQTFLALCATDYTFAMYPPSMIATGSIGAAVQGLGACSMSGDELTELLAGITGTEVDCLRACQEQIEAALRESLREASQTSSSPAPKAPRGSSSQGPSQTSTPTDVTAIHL

Chain of Citron Rho-interacting kinase (Homo sapiens) (O14578 whole entry): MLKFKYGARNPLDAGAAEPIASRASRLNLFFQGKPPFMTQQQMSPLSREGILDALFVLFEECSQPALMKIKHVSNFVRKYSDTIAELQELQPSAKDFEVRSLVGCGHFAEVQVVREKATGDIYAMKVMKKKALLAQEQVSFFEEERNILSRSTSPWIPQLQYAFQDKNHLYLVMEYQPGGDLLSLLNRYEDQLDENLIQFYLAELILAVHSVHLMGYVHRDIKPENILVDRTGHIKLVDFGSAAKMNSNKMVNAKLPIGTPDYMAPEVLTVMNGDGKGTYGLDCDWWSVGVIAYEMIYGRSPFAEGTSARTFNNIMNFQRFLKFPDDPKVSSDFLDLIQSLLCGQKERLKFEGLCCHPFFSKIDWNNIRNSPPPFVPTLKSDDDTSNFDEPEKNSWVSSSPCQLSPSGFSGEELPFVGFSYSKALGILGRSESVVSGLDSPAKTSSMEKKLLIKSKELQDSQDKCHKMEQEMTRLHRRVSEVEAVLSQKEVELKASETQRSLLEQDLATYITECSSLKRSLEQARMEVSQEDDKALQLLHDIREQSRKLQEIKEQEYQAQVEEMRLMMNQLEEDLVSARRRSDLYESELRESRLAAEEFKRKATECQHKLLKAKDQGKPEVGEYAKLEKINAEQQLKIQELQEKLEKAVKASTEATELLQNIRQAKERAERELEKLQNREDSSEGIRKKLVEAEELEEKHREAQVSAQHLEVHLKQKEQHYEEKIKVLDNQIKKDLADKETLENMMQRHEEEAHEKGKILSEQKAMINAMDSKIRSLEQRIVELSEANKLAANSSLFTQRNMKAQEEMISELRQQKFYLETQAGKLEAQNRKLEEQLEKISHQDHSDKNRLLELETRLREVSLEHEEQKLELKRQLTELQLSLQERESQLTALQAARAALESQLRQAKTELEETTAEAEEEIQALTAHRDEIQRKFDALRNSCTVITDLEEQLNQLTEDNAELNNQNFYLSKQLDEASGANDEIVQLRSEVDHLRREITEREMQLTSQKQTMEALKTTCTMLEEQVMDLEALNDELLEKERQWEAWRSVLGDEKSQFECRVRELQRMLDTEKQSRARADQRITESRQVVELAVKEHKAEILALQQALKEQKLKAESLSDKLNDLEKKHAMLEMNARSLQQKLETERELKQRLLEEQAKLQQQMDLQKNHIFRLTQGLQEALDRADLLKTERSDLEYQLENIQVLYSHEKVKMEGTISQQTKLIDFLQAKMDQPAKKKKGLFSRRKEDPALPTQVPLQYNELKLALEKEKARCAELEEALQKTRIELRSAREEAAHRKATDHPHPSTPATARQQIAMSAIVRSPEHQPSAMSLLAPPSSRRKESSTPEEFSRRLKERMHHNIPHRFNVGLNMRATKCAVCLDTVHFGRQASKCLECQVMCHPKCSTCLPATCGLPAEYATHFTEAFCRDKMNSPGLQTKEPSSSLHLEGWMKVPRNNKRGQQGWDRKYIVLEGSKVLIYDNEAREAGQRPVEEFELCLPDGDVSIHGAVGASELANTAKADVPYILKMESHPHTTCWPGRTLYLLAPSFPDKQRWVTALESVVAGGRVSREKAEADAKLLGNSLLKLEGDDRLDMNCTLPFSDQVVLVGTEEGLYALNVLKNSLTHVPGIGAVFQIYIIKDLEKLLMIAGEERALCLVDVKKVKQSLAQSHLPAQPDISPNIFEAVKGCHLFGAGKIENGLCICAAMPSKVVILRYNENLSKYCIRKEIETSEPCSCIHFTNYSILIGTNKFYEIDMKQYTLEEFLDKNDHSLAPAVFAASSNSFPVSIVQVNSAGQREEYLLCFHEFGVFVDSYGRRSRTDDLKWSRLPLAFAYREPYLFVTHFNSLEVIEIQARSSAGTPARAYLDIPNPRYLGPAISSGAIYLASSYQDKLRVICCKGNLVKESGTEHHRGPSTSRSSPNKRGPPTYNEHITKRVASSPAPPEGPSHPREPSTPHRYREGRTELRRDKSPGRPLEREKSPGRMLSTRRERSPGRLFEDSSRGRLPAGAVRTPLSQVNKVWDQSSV
Chain of Cytochrome P450 3A4 (P08684 whole entry): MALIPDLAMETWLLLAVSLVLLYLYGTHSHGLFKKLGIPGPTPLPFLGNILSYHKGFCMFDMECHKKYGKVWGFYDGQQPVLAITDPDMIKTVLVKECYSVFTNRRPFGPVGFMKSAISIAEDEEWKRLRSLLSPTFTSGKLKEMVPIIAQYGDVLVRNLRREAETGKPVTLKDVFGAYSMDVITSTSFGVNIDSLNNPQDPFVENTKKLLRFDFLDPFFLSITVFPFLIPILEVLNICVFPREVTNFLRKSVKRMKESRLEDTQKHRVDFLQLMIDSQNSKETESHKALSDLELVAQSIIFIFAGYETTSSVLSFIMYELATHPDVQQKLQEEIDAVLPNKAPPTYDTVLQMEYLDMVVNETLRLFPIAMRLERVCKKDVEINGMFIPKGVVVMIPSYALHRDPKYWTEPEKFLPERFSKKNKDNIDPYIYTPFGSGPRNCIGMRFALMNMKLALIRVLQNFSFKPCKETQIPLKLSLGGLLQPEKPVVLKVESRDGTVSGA
Chain of Serine/threonine-protein kinase ICK (Homo sapiens) (Q9UPZ9 whole entry): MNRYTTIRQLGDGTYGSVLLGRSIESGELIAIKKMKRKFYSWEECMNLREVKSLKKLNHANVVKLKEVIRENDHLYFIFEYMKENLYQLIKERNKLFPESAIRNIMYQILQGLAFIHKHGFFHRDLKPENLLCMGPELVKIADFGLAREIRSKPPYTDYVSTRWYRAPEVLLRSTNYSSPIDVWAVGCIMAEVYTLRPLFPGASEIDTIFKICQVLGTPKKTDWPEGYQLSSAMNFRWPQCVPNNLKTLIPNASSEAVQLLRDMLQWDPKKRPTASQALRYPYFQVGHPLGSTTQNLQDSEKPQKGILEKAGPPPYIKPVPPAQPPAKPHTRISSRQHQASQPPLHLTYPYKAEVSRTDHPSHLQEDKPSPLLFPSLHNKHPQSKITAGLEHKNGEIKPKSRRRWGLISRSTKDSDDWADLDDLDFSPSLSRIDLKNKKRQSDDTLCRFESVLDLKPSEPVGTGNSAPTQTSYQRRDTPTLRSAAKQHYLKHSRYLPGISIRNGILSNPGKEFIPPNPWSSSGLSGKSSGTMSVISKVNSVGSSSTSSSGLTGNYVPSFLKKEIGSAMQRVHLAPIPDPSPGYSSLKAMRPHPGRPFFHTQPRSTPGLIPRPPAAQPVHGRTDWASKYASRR
Chain of Tyrosine-protein kinase ABL1 (Homo sapiens), P00519 [E255K] (P00519 whole entry E255K): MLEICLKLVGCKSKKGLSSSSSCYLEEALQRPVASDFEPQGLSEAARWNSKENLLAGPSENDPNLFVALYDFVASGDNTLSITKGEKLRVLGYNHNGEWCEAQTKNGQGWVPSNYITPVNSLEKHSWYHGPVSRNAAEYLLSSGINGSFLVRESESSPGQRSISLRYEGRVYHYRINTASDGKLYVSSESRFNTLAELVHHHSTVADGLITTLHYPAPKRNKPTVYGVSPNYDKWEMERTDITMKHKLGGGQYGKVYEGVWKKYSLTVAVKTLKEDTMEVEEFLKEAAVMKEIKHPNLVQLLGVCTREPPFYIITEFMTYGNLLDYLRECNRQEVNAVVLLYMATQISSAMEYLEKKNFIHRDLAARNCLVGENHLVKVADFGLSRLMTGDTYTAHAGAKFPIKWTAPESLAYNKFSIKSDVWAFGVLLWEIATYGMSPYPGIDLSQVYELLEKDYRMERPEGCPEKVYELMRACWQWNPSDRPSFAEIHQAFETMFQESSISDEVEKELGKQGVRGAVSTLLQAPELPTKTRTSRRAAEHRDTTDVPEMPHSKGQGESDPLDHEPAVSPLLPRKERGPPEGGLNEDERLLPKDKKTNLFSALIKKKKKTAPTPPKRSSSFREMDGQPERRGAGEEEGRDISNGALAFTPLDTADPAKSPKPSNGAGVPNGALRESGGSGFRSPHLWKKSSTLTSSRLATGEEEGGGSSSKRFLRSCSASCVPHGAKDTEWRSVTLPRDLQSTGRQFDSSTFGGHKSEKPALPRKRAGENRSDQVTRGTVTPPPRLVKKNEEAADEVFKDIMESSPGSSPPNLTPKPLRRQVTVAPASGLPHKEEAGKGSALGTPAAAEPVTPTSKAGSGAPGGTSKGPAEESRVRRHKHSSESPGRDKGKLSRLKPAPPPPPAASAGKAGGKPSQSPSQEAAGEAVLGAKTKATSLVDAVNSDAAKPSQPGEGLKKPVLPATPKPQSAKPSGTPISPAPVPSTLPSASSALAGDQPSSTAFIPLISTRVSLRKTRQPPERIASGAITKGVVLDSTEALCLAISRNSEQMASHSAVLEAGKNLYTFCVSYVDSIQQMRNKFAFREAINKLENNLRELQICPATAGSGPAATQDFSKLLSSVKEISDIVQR

**Q.** What does the source list for `CN1CC[C@H](c2c(O)cc(O)c3c(=O)cc(/C=C/c4c(Cl)cccc4Cl)oc23)[C@H](O)C1`?
**A.** Activity (MIA PaCa-2 [1]): Dose-dependent effect; half-life [2]: 3.61 h; inhibition in vivo at 100 mg/kg (Ehrlich): 39%; half-life [3]: 1.95 h; pKa [4]: 5.4; Tmax [5]: 0.37 h; Tmax [6]: 1 h; Vd [7]: 26.2 L/kg; inhibition [8]: > 98%; half-life at 100 µM [9]: > 0.5 h; GI50 (MOLT-4): 500 nM; fraction unbound at 5 h, 3 µM [10]: 0.05; logP [11]: 3.09; GI50 (PC-3): 3000 to 6000 nM; IC50 (CDK2/Cyclin A2): 15.5 to 16 nM; Activity (Mus musculus [12]): Non-Toxic; Kp at 1 h [13]: 4.1; Activity (Salmonella typhimurium): Non-Toxic; inhibition [14]: > 98%; Activity (Mus musculus [15]): Non-Toxic; GI50 (MIA PaCa-2 [16]): 1000 nM; inhibition [17]: > 98%; IC50 (Cytochrome P450 3A4): > 20000 nM; inhibition [18]: > 98%; remaining at 24 h, 120 ug/ml [19]: 81%; Activity (MIA PaCa-2 [20]): 1.9%; hepatocyte CLint at 3 µM [21]: 12.3 µL/min/1e6 cells; fraction unbound at 5 h, 3 µM [22]: 0.033; GI50 (HOP-92): 3000 nM; AUC [23]: 11.3 µM·h; half-life at 3 µM [24]: 4.68 h; Activity (MIA PaCa-2 [25]): Dose-dependent effect; Ratio IC50 (Homo sapiens): 7; Activity (PBL): Non-Toxic; remaining at 8 h [26]: 100%; IC50 (CDK4/Cyclin D3): 22.5 nM
